According to ChEMBL document CHEMBL1122244, “Synthesis and monoamine oxidase inhibitory activities of alpha-allenic amines in vivo and in vitro. Different activities of two enantiomeric allenes” (J Med Chem, 1983):

Experiments:
[1] = test system: Mus musculus; assay: Lowest dose potentiating the awakening effect of phenethylamine (10 mg/kg, subcutaneous) in mice pretreated with reserpine; assay type: functional
Method in brief: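 Mice were pretreated with reserpine 5 mg/kg sc 18 h beforehand. Test compound was given ip 1 h before PEA hydrochloride 10 mg/kg sc.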

[2] = target: T1, Monoamine oxidase (Rattus norvegicus, UniProt P19643+P21396); assay: In vitro inhibition of Monoamine oxidase at rat hyphalamic mitochondrial PEA by displacing 2.5 uM of [14C]PEA.; assay type: protein assay
T1 sequence (P19643 whole entry): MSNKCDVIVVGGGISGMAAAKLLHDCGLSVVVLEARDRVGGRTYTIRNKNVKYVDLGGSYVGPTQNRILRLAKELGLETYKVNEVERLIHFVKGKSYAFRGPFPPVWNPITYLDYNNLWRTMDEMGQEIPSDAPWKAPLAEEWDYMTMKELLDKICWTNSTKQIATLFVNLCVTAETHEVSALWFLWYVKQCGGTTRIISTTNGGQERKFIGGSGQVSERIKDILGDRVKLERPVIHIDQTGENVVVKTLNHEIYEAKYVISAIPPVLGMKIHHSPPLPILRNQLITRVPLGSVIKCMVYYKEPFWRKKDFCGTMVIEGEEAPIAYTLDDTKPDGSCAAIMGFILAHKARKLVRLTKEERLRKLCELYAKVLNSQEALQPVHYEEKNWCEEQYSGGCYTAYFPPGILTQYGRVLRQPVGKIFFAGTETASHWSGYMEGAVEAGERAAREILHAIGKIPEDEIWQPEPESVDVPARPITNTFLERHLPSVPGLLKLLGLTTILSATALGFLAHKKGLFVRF
T1 sequence (P21396 whole entry): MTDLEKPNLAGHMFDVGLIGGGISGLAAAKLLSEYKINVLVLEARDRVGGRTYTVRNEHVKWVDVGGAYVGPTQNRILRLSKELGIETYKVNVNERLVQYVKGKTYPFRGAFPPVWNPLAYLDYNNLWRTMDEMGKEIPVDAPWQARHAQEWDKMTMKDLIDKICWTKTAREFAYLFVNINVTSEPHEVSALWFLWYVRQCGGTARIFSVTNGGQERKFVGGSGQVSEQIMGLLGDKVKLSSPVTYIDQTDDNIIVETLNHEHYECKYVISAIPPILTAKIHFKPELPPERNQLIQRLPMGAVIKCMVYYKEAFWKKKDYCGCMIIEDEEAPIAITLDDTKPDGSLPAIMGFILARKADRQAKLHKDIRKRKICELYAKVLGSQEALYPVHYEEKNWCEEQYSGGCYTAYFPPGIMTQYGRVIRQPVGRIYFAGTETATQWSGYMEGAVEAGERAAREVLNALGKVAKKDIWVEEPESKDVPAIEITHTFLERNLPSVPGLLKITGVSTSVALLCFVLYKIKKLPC

[3] = target: T2, Monoamine oxidase (Mus musculus, UniProt Q8BW75+Q64133); assay: Inhibitory activity of Monoamine oxidase at mouse forebrain homogenate by displacing [14C]PEA; assay type: tissue-based
T2 sequence (Q8BW75 whole entry): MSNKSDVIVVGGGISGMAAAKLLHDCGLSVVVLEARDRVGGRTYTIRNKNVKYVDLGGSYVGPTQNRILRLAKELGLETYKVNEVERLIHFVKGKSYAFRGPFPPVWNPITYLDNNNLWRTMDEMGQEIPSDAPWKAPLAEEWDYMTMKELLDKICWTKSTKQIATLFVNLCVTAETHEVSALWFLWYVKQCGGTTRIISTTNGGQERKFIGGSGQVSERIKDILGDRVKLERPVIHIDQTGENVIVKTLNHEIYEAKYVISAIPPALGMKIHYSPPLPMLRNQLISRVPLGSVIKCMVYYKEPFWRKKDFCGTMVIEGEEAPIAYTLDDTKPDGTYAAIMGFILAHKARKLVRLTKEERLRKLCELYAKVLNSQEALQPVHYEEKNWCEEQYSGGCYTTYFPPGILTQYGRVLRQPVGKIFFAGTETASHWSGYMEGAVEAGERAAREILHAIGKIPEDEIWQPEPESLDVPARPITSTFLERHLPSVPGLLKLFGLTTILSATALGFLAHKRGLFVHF
T2 sequence (Q64133 whole entry): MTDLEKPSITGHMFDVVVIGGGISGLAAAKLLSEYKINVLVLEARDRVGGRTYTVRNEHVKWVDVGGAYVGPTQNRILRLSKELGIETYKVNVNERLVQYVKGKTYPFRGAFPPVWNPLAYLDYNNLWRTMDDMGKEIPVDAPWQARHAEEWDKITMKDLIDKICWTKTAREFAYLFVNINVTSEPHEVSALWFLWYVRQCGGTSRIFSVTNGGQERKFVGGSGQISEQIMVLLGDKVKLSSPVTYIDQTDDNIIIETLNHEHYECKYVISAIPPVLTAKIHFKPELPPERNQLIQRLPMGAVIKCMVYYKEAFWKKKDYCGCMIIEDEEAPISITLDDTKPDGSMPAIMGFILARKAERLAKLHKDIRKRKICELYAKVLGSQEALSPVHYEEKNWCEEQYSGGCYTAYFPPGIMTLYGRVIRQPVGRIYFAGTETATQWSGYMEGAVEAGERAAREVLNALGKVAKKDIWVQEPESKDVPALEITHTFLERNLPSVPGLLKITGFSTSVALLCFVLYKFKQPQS
Method in brief: (§1)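 Male NMRI mice (18–22 g) dosed ip (0.2 mL/20 g) and killed 1 h later, five per dose. Forebrain was homogenized in 10 vol ice-cold 0.1 M sodium phosphate, pH 7.4, and incubated 10 min at 37 °C with 10 μM [14C]PEA plus 10 μM [3H]5-HT. Acid metabolites were extracted into ethyl acetate and 3H/14C counted in separate channels.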

[4] = target: T2, Monoamine oxidase; assay: Inhibitory activity of Monoamine oxidase at mouse forebrain homogenate by displacing [14C]5-HT; assay type: tissue-based; method in brief: as §1
[5] = target: T1, Monoamine oxidase; assay: In vitro inhibition of Monoamine oxidase at rat hyphalamic mitochondrial 5-HT by displacing 2.5 uM of [14C]5-HT.; assay type: protein assay
[6] = test system: Mus musculus; assay: Compound was injected ip 1 hr prior to 90 mg/kg iv of […] evaluation of head twitches in mice; assay type: functional
Method in brief: (§2)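 Test compound given ip 1 h before iv dl-5-HTP, 90 mg/kg, in mice. The 5-HTP syndrome was scored per Ross et al. for head twitches, tremor and abduction. Values are ED50 in μmol/kg ip.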

[7] = test system: Mus musculus; assay: Compound was injected ip 1 hr prior to 90 mg/kg iv of […] evaluation of abduction in mice; assay type: functional; method in brief: as §2
[8] = test system: Mus musculus; assay: Compound was injected ip 1 hr prior to 90 mg/kg iv of […] evaluation of tremor in mice; assay type: functional; method in brief: as §2
[9] = target: T2, Monoamine oxidase; assay: Inhibitory activity of Monoamine oxidase at mouse forebrain homogenate by displacing [14C]5-HT (serotonin); assay type: tissue-based; details: in the assay text read “[3H]5-HT” for “[14C]5-HT”; method in brief: as §1
[10] = target: T2, Monoamine oxidase; assay: Inhibitory activity of Monoamine oxidase at mouse forebrain homogenate by displacing [14C]PEA (phenethylamine); assay type: tissue-based; method in brief: as §1
[11] = test system: Mus musculus; assay: Lowest dose potentiating the awakening effect of phenethylamine (10 mg/kg, subcutaneous) in mice pretreated with reserpine

Structure (SMILES)	Potentiation [1]	IC50 [2]	ED50 [3]	ED50 [4]	IC50 [5]	ED50 [6]	ED50 [7]	ED50 [8]	ED50 [9]	ED50 [10]	Potentiation [11]
C=C=C(CN)Cc1ccc(C)cc1	>38 µM/kg	0.36 µM	23 µM/kg	> 38 µM/kg	1.1 µM						
C=C=CCN(C)C(C)Cc1ccccc1 (centres undefined)	34 µM/kg	4.7 µM	52 µM/kg	> 69 µM/kg	0.8 µM						
C=C=CCNCc1ccccc1	26 µM/kg	0.15 µM	6 µM/kg	> 51 µM/kg	1.8 µM						
CC=C=CCN(C)Cc1ccccc1		15 µM	36 µM/kg	> 72 µM/kg	29 µM						
C=C=CCN(C)CCCOc1ccc(Cl)cc1Cl	60 µM/kg	4.6 µM	33 µM/kg	6 µM/kg	0.004 µM	1.7 µmol/kg	5.4 µmol/kg	5.1 µmol/kg			
C=C=CCN(C)C1CCc2ccccc21 (centres undefined)	9 µM/kg	0.36 µM	1.7 µM/kg	35 µM/kg	1.8 µM						
C=C=CCN1CCc2ccccc2C1	>90 µM/kg	4.3 µM	> 90 µM/kg	> 90 µM/kg	7 µM						
C=C=CCN(C)Cc1ccccc1		0.17 µM	17 µM/kg	> 48 µM/kg	8.2 µM						
C=C=C(CN)c1ccccc1	>79 µM/kg	0.24 µM	8 µM/kg	> 39 µM/kg	7.2 µM						
C=C=C(CN)Cc1ccccc1	51 µM/kg	0.14 µM	12 µM/kg	> 26 µM/kg	20 µM						
C=C=C(CN)Cc1ccc(Cl)cc1	35 µM/kg	0.04 µM	7 µM/kg	18 µM/kg	0.26 µM						
C=C=C(Cc1ccccc1)CN(C)C	> 72 µM/kg	> 100 µM	54 µM/kg	> 72 µM/kg	25 µM						
C=C=C(CN)Cc1ccc(OC)cc1	36 µM/kg	0.58 µM	16 µM/kg	39 µM/kg	0.7 µM						
C=C=CC(C)N(C)Cc1ccccc1 (centres undefined)		> 100 µM			43 µM						
C=C=C(CNC)Cc1ccccc1	76 µM/kg	0.44 µM	11 µM/kg	> 38 µM/kg	6.2 µM						
CC=C=CCN(C)Cc1ccccc1.O=C(O)C(=O)O (stereo in doubt; (R)(-)2)	72 µM/kg	2.3 µM	20 µM/kg	> 36 µM/kg	17 µM						
CC=C=CCN(C)Cc1ccccc1.O=C(O)C(=O)O (stereo in doubt; (S)(+)2)	>72 µM/kg	50 µM	54 µM/kg	> 72 µM/kg	51 µM						
C#CCN(C)CCCOc1ccc(Cl)cc1Cl [CLORGILINE]									2.6 µM/kg	> 65 µM/kg	>65 µM/kg
C#CCN(C)[C@H](C)Cc1ccccc1 [SELEGILINE]	5 µM/kg		2 µM/kg	> 89 µM/kg							
